# Screening results: PubChem BioAssay, several laboratories
# L major viab: inhibitors of Leishmania major promastigote growth. Leishmania major promastigotes, resazurin fluorescence viability. inhibition, % at 10 µM. 200,000 compounds, 9% hits; in the data active = inhibition above about 50%;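 also: promastigotes grown with compound for 44 hours at 28 °C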
# PMI activator: increases human mannose-6-phosphate isomerase activity | purified human PMI, coupled resazurin fluorescence, 20 min; active compounds read high; 1 = vehicle control, 0 substrate-free wells | 190,000 compounds, 0.005% hits | activation factor at 20 µM | P34949 | AID 1214;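 active = activation factor of 2 or more at 20 µM, relative to plate controls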
# Target sequence (P34949 whole entry, looked up): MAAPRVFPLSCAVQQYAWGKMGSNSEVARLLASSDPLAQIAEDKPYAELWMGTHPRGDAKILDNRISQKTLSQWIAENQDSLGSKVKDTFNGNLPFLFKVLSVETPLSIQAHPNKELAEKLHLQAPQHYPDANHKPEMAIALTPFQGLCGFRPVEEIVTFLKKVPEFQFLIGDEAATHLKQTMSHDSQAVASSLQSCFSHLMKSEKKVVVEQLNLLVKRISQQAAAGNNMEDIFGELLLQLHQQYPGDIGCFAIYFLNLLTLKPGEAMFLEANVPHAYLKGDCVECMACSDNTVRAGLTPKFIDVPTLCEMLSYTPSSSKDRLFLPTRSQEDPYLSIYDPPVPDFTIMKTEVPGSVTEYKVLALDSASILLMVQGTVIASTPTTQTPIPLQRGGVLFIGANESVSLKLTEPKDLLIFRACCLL
# WT yeast gro inh: growth inhibition of WT yeast, mitochondrial fusion screen. mitochondrial fusion phenotypic screen, WT strain. inhibition, % at 10 µM. 190,000 compounds, 2.1% hits. AID 1362; in the data active = inhibition above about 58%; tested in S. cerevisiae
# PMI act hi M6P: PMI (human) activation, high substrate. P34949. AID 1216. coupled PMI enzyme assay, resazurin fluorescence, 20 min; active compounds read high; 1 = untreated enzyme, 0 = substrate-free blank. activation factor at 20 µM. 190,000 compounds, 0.34% hits;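 active = activation factor of 2 or more at 20 µM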
#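 Material: human phosphomannose isomerase with PGI, G6PDH, diaphorase coupling enzymes / Reagent: Man-6-P substrate 1.0 mM / Dosing: single compound dose of 20 µM, 1% DMSO final / Incubation: enzyme reaction with compound 20 min at room temperature / Signal: resorufin fluorescence (Ex 544/Em 590 nm) from resazurin via diaphorase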
# Rad51 HR inh: Rad51 (human) homologous recombination inhibition; Q06609; hRad51 DNA strand exchange, fluorescence dequenching; inhibition, % at 10 µM; 200,000 compounds, 0.085% hits; AID 1385;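 active = inhibition above 40% at the single screening dose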;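 also: 0% = DMSO control wells and 100% = blanks with heterologous ssDNA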
#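 material = hRad51 filaments on single-stranded DNA | reagent = Donor/quencher-labelled 47-bp dsDNA substrate | compound = 10 µM final, single point | schedule = strand-exchange reaction 15 min at room temperature | measured by = fluorescein emission 520 nm, excitation 485 nm | read-out basis = % inhibition versus plate control and blank means | benchmarks = plate controls and plate blanks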
# m-calpain inh: blocks pig calpain II enzyme activity; purified calpain II, fluorogenic peptide substrate, 30 min; inhibition, % at 16 µM; 220,000 compounds, 0.37% hits; AID 1236;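 active = inhibition above about 50%, limit read from the data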
# Numbers without * were called inactive; . = not tested or not shown. Compounds with a hit are over-represented: about 9.8% of the library has one in this group of screens.
SMILES,L major viab,PMI activator,WT yeast gro inh,PMI act hi M6P,Rad51 HR inh,m-calpain inh
O=C(OC(c1ccccc1)c1nccc2ccccc12)c1cc([N+](=O)[O-])cc([N+](=O)[O-])c1 (stereo not drawn),98*,0.8,56,1,4,-26
CCN(CC(=O)NCCc1ccc(F)cc1)Cc1nc2ccccc2c(=O)[nH]1,.,.,.,.,46*,-11
O=C(O)CCc1ccccc1OC(=O)c1ccccc1,.,.,.,.,.,-21
O=C(C1CCC(CNS(=O)(=O)c2cccc3nsnc23)CC1)N1CCN(c2ccccn2)CC1 (stereo not drawn),1,1,-6,1,-20,-45
COc1cc(/C=C/C(=O)OCC(=O)NC(=O)NC(C)C)ccc1O,.,.,.,.,.,-16
c1ccc(CSc2nc3ncncc3[nH]2)cc1,.,.,.,.,-10,-15
CC1=NN(C(=O)CSCc2ccccc2)C(O)(c2ccc(F)cc2)C1 (stereo not drawn),99*,1.1,-4,1.1,8,2
c1coc(CNC2CCCCCCC2)c1,23,1,4,1.1,-3,1
CCOC(=O)C1CCCN(c2c(NCCc3ccccc3)c(=O)c2=O)C1 (stereo not drawn),.,.,.,.,.,-3
Cc1onc(-c2c(Cl)cccc2Cl)c1-c1nc2cc(Cl)ccc2c(=O)o1,.,.,.,.,-4,-10
O=C(Nc1ccon1)c1csc2ccccc12,-5,0.9,4,1,7,21
Cc1ccc(S(=O)(=O)/C(C#N)=C/c2c(Oc3ccc(Cl)cc3)nc3c(C)cccn3c2=O)cc1,77*,0.9,30,0.9,19,-38
CC(c1ccccc1)N1C(=O)/C(=C/c2ccncc2)SC1=S (stereo not drawn),.,.,.,.,.,-36
O=C(/C=C/c1ccccc1Cl)Nn1cnc2ccccc2c1=O,79*,0.9,-3,1.1,6,10
O=C(CC1C(=O)NCCN1Cc1ccc(F)cc1)NCCCn1cccn1 (stereo not drawn),-8,.,-2,.,-4,-38
COc1ccc(S(=O)(=O)N2CC(C)N(S(=O)(=O)c3ccc(OC)cc3)CC2C)cc1 (stereo not drawn),.,0.9,9,0.9,5,.
COc1ccc(CC(=O)OCC(=O)Nc2ccc(N3CCOCC3)cc2)cc1,.,.,.,.,8,25
CN(Cc1ccccc1)CC(O)COc1ccc(CNCCCOc2cccnc2)cc1 (stereo not drawn),91*,0.9,1,1,8,13
Cc1ccc(N(CN2C(=O)c3ccccc3C2=O)C(=O)c2ccc([N+](=O)[O-])cc2[N+](=O)[O-])cc1,4,0.9,8,0.9,.,-6
FC(F)(F)c1cnc(COc2cc(Cl)cc(Cl)c2)c(Cl)c1,.,.,.,.,.,16
O=C(Nc1cccc(C(F)(F)F)c1)C1CCCN1S(=O)(=O)c1cccc2cccnc12 (stereo not drawn),84*,0.9,3,0.9,1,0
CC(NC(=O)C(Cc1ccccc1)NC(=O)c1ccccc1)C(=O)O (stereo not drawn),85*,1.1,-9,1.1,-6,-12
CN1C(=O)c2oc3ccccc3c(=O)c2C1c1ccncc1 (stereo not drawn),.,1.6,.,2.3*,9,.
CN1CCN(C=Nc2nc3ccccc3nc2N2CCCC2)CC1,11,0.9,-5,0.8,4,-50
CCOC(=O)c1c(C)sc(Sc2ccc(Cl)cc2[N+](=O)[O-])c1OC,28,0.9,76*,1,7,-4
SMILES,L major viab,PMI activator,WT yeast gro inh,PMI act hi M6P,Rad51 HR inh,m-calpain inh
CSc1cccc(NC(=O)Cc2ccccc2[N+](=O)[O-])c1,7,0.9,18,1,2,25
Cc1nn(-c2ccc([N+](=O)[O-])cc2)c2c1C(c1cccc(Br)c1)N1C(=N2)C(=O)Nc2ccccc21 (stereo not drawn),77*,0.9,9,0.9,3,-14
COc1cccc(N2CCN(C(=O)CCCCCNc3nc(=S)[nH]c4ccccc34)CC2)c1,74*,1,15,1,-63,-14
COc1cc(C(=O)Oc2cccc(C)c2)cc(OC)c1OC,-7,1,6,1,18,-10
O=C(Nc1ccc(F)cc1)c1nc[nH]c1C(=O)Nc1ccc([N+](=O)[O-])cc1,92*,1.2,11,1.1,10,4
O=C(OCC(=O)c1c[nH]c2ccccc12)c1cc2ccccc2cc1O,62*,0.9,-6,0.7,-1,30
COC(=O)[C@@]1(Cc2ccc(OC)cc2)[C@H]2c3cc(C(=O)N4CCCC4)n(Cc4ccc(C)o4)c3C[C@H]2CN1C(=O)c1ccccc1,53*,0.9,65*,0.9,-2,-52
